Consider twelve compounds from ChEMBL document CHEMBL1154143, “Cytotoxic and anti-inflammatory cembranoids from the soft coral Lobophytum crassum” (J Nat Prod, 2008).

In brackets after ≈: the same amount, converted by molar mass. Some results are limits rather than exact numbers.

For one assay, the system named is HepG2. The assay can be described thus: Cytotoxicity against human HepG2 cells by MTT assay. It counts as functional, cell-based. The essentials:
(§1)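 Human cancer cell lines obtained from ATCC. Cytotoxicity read by MTT colorimetric method.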
A general note: Tetrazolium assays rely on reduction of a dye to a coloured formazan, in cell work by metabolically active cells.

The next assay deals with Ca9-22. The assay can be described thus: Cytotoxicity against human Ca9-22 cells by MTT assay. The format is functional, cell-based. The essentials:
as §1

Another assay has as its system MDA-MB-231. Nature of the assay: Cytotoxicity against human MDA-MB-231 cells by MTT assay. It counts as functional, cell-based. The essentials: as §1
A further assay has as its system MCF7. Nature of the assay: Cytotoxicity against human MCF7 cells by MTT assay. It counts as functional, cell-based. The method in brief: as §1
Assay [1] can be described thus: Cytotoxicity against human Hep3B cells by MTT assay. The format is functional, cell-based, Hep 3B2. The essentials:
as §1

The test system of assay [2] is RAW264.7. Nature of the assay: Antiinflammatory activity in mouse RAW264.7 cells assessed as reduction in LPS-induced iNOS protein level at 10 uM treated 5 mins before LPS challenge by Western blot analysis relative to control. On the set-up: scale not given: the % may be the effect or the level left. The format is functional. The method in brief: (§2)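 Murine RAW 264.7 macrophages kept in DMEM with 10% heat-inactivated FBS at 37 °C, 5% CO2. Compound added 5 min before LPS (0.01 µg/mL), then 16 h incubation. Lysates of equal protein run on SDS-PAGE and blotted. iNOS and COX-2 probed, β-actin used as loading control, ECL detection. Band IOD expressed relative to the LPS-only control. One-way ANOVA with Student-Newman-Keuls test.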
For orientation: Immunoblotting shows a protein as a band on a membrane.

For assay [3], the system named is RAW264.7. Nature of the assay: Antiinflammatory activity in mouse RAW264.7 cells assessed as reduction in LPS-induced COX2 protein level at 10 uM treated 5 mins before LPS challenge by Western blot analysis relative to control. It counts as functional. More on the design: scale not given: the % may be the effect or the level left. The method in brief: as §2
Another assay concerns A549. Nature of the assay: Cytotoxicity against human A549 cells by MTT assay. It counts as functional, cell-based. The essentials: as §1

In the case of `COc1cccc2c1C(=O)c1c(O)c3c(c(O)c1C2=O)C[C@@](O)(C(=O)CO)C[C@@H]3O[C@H]1C[C@H](N)[C@H](O)[C@H](C)O1` [DOXORUBICIN], the half-inhibitory concentration (IC50) (commonly the midpoint of a concentration-inhibition curve) turned out to be 0.2 µg/mL (≈ 0.368 µM) with HepG2; 0.1 µg/mL (≈ 0.184 µM) in the assay with Ca9-22; 0.2 µg/mL (≈ 0.368 µM) with MDA-MB-231; 0.2 µg/mL (≈ 0.368 µM) in the assay with MCF7; 0.2 µg/mL (≈ 0.368 µM) in assay [1].

For the compound `C=C1C(=O)O[C@H]2/C=C(\C)CC/C=C(/C(=O)O)CC/C=C(\C)CC[C@@H]12` [LOBOHEDLEOLIDE], the IC50 with HepG2 was over 5 µg/mL; in the assay with Ca9-22 it was 2.8 µg/mL (≈ 8.47 µM); with MDA-MB-231, over 5 µg/mL; with MCF7 it was over 5 µg/mL; in assay [1], 4.7 µg/mL (≈ 14.2 µM); in the assay on A549, 4.6 µg/mL (≈ 13.9 µM). In addition, the results for the Activity in the assay with RAW264.7 [2] and in the assay with RAW264.7 [3] were 21.5% and 39.2%, respectively.

On to `C=C1C(=O)O[C@H]2/C=C(\C)C/C=C/[C@@](C)(O)CC/C=C(\C)CC[C@@H]12` [CRASSUMOLIDE F], for which the IC50 (in the assay on HepG2; in the assay on Ca9-22; in the assay with MDA-MB-231; in the assay on MCF7; in assay [1]; in the assay with A549) was over 5 µg/mL throughout.

Regarding `C/C1=C\[C@@H]2OC(=O)[C@@H](CN(C)C)[C@@H]2CCC(C)/C=C/C/C(C(=O)O)=C/CC1` (stereo not given in full), the concentration for half-maximal inhibition (IC50) (in the assay on HepG2; in the assay with Ca9-22; with MDA-MB-231; with MCF7; in assay [1]; with A549) was over 5 µg/mL in each case.

As to `C=C(CO)[C@@H]1CC/C(C)=C/CC/C(C)=C/CC/C(C)=C/[C@@H]1O`, the concentration for half-maximal inhibition (IC50) (with HepG2; in the assay on Ca9-22; in the assay with MDA-MB-231; with MCF7; in assay [1]; in the assay with A549) was over 5 µg/mL throughout.

Regarding `C=C1C(=O)O[C@H]2/C=C(\C)CC/C=C(\C)C/C=C/[C@](C)(O)CC[C@@H]12` [CRASSUMOLIDE D], the IC50 (with HepG2; with Ca9-22; in the assay with MDA-MB-231; in the assay on MCF7; in assay [1]; in the assay on A549) was over 5 µg/mL throughout.

For the compound `C=C1C(=O)O[C@H]2/C=C(\C)CC[C@H](OC(C)=O)[C@@]3(C)CC[C@H](OO3)/C(C)=C\C[C@@H]12` [DENTICULATOLIDE], the IC50 with HepG2 is 2.4 µg/mL (≈ 6.15 µM); in the assay with Ca9-22, 1.2 µg/mL (≈ 3.07 µM); in the assay on MDA-MB-231, 2 µg/mL (≈ 5.12 µM); in the assay on MCF7, 2 µg/mL (≈ 5.12 µM); in assay [1], 2.5 µg/mL (≈ 6.4 µM); in the assay on A549 it was 2.3 µg/mL (≈ 5.89 µM). Besides, the Activity with RAW264.7 [2] is recorded as 10.2%; in the assay with RAW264.7 [3], 34.3%.

As to `C=C1C(=O)O[C@H]2/C=C(\C)CC/C=C(\CO)CC/C=C(\C)CC[C@@H]12` [CRASSUMOLIDE B], the IC50 (with HepG2; in the assay on Ca9-22; in the assay on MDA-MB-231; in the assay on MCF7; in assay [1]; with A549) was over 5 µg/mL throughout.

Regarding `C=C(CO)[C@@H]1CC[C@@](C)(OO)/C=C/C/C(C)=C/CC/C(C)=C/[C@@H]1O` [CRASSUMOLIDE E], the IC50 (in the assay on HepG2; in the assay on Ca9-22; in the assay on MDA-MB-231; in the assay with MCF7; in assay [1]; in the assay with A549) was over 5 µg/mL throughout.

Turning to `O=C(/C=C/c1ccc(O)c(O)c1)OCCc1ccccc1` [CAFFEIC ACID PHENETHYL ESTER], the Activity in the assay with RAW264.7 [2] is on record as 2.5%; with RAW264.7 [3] it was 67.2%.

Regarding `C=C1C(=O)O[C@H]2C/C(C)=C/[C@@H](O)C/C(C)=C/CC/C(C)=C/C[C@H]12` [CRASSUMOLIDE A], the IC50 with HepG2 was over 5 µg/mL; with Ca9-22, 3.2 µg/mL (≈ 10.1 µM); in the assay on MDA-MB-231, over 5 µg/mL; in the assay on MCF7 it was over 5 µg/mL; in assay [1], over 5 µg/mL; in the assay with A549, over 5 µg/mL. In addition, the Activity in the assay with RAW264.7 [2] was 26.8%; in the assay with RAW264.7 [3], 50.2%.

Regarding `C=C1C(=O)O[C@H]2/C=C(\C)CC/C=C(\C(=O)OC)CC/C=C(\C)CC[C@@H]12` [CRASSUMOLIDE C], the 50% inhibitory concentration (IC50) in the assay with HepG2 is over 5 µg/mL; in the assay with Ca9-22, 1.7 µg/mL (≈ 4.94 µM); with MDA-MB-231, over 5 µg/mL; in the assay with MCF7, over 5 µg/mL; in assay [1], over 5 µg/mL; with A549, over 5 µg/mL. Also, the figures for the Activity in the assay with RAW264.7 [2] and in the assay on RAW264.7 [3] were 2.3% and 34.5%, respectively.
